Results: article PMC5992016 (Movement disorders : official journal of the Movement …, 2018)
Structures can show the parent of a compound that is named as a salt.

Columns and labels:
[1] = test system: AIMs (abnormal involuntary movements) in rodents; settings: cited from earlier work; for effect on AIMs in rodents: inhibitor of PDEs 5, 6 and 9
[2] = test system: hand movement speed in MPTP-treated macaques; assay: Acute co-administration with s.c. L-Dopa: Klüver board test; assay type: in vivo, Macaca fascicularis
[3] = test system: parkinsonian motor disability in MPTP-treated macaques; assay: Acute co-administration with s.c. L-Dopa: motor disability scores; assay type: in vivo, Macaca fascicularis; settings: amantadine 5 and 10 mg/kg s.c.
How it was run: (§1)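 Used MPTP macaques (3 male, 2 female) on oral carbidopa/levodopa maintenance. Optimal s.c. L-Dopa methyl ester dose (MDS reduction 50–75%) was set per animal, with benserazide at one quarter. Amantadine or test compound (DMSO/cremophor) or vehicle was given s.c. just before. Blinded live and video scoring ran off-state, then from 30 min every 20 min. Part II: peak (50 min) and summed total. Part I: MDS AUC. Triplicate runs were averaged.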

[4] = test system: L-Dopa-induced dyskinesias in MPTP-treated macaques; assay: Acute co-administration with s.c. L-Dopa: LID scores; assay type: in vivo, Macaca fascicularis; settings: L-Dopa optimal dose s.c.; amantadine 5 or 10 mg/kg s.c.
How it was run: as §1

## CCCOc1ccc(S(=O)(=O)N2CCN(CC)CC2)cc1-c1nc2c(CC)n(Cc3ccccn3)nc2c(=O)[nH]1 [UK343664]
[1]
  effect on AIMs in rodents: improves AIMs

## FC(F)(F)Cn1cc(-c2ccncc2)c(-c2ccc(OCc3ccc4ccccc4n3)cc2)n1 [TP-10]
[1]; preliminary tests
  antidyskinetic effects in rodents: antidyskinetic effects

## CCCOc1ccccc1-c1nc2nn[nH]c2c(=O)[nH]1 [zaprinast]
[1]
  effect on AIMs in rodents: improves AIMs

## NC12CC3CC(CC(C3)C1)C2 [amantadine, amantadine hydrochloride]
[2]; L-Dopa optimal dose s.c., amantadine 10 mg/kg s.c.
  movement speed (time) in KBT in the on state: increased
[2]; L-Dopa suboptimal dose s.c., highest dose (MR1916 0.05 mg/kg, amantadine 10 mg/kg s.c.)
  movement speed (time) in KBT: increased
[3]; L-Dopa optimal dose s.c.
  effect on MDS in the on state: significantly increased MDS
[3]; L-Dopa suboptimal dose s.c.
  effect on MDS: reduced the beneficial effect of L-Dopa on MDS
[4]
  effect on LID compared with MR1916: similar
